Screens (PubChem)
CHO parental Ca: counter-screen: ATP calcium response change in parental CHO cells; parental CHO-K1, ATP-induced calcium, Fluo-8 fluorescence; inhibition, % at 5.6 µM; 330,000 tested, 0.63% active; AID 463079;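 active means inhibition above that plate's mean sample inhibition plus 3 SD, cut at about 26% in these data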
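Assay system – parental CHO cells · Reagent – ATP stimulus · Detection – intracellular calcium via Fluo-8 no-wash fluorescent dye · Evaluation – percent inhibition of ATP-evoked calcium rise, normalized to controls · Controls – ATP wells versus no-ATP DMSO wells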
OXTR ag: agonists of human oxytocin receptor; P30559; CHO-OTR cells, Fluo-8 calcium fluorescence; normalized: DMSO 0%, oxytocin 100%; activation, % at 3 µM; 320,000 tested, 0.32% active; AID 2435;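 active means activation above the mean of all tested compounds plus 3 SD, cutoff set per screening run, cut at about 20% in these data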;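 further: peak over basal fluorescence ratio from a 100 s FLIPR kinetic read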
OX1R antag-1: blocks the human orexin 1 receptor; O43613; OX1R-expressing cells, FRET antagonist read-out; inhibition, % at 6.6 µM; 330,000 tested, 1.8% active; in the data active means inhibition mostly above about 38%, no sharp cut-off; inactive means mostly below about 40%
Target sequence (O43613 whole entry, looked up): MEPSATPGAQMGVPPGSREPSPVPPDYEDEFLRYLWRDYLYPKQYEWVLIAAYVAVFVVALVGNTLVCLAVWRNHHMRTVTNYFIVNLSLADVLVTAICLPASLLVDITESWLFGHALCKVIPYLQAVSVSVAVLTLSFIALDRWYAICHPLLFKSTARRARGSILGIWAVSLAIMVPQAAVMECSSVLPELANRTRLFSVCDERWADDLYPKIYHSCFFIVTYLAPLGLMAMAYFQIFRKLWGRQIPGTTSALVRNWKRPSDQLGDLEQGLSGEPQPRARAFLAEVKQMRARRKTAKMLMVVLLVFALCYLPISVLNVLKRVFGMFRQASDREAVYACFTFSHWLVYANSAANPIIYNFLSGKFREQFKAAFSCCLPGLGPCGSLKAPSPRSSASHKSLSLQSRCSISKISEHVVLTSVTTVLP
OXTR potentiate: human OXTR potentiation | CHO-OTR cells, Fluo-8 calcium fluorescence, potentiator mode; 0% = oxytocin EC15, 100% = EC100 | activation, % at 3 µM | AID 2445 | 320,000 tested, 0.061% active;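 active means activation above that plate's cutoff, the mean activation of tested compounds plus 3 SD, cut at about 6.6% in these data, passing the limit was not always enough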
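Dosing: Single dose, 3.0 µM nominal final compound concentration | Material: Human OTR in CHO cells | Technique: Kinetic Fluo-8 calcium fluorescence | Benchmarks: EC15 oxytocin alone as 0%, 75 nM oxytocin as 100% | Probe or stimulus: Oxytocin at about EC15, sub-maximal agonist stimulus | Incubation: Compound 6 min at room temperature before oxytocin, 100 s read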
V1aR counter: V1a receptor agonism, counter-screen for OXTR agonists; P37288; CHO-V1R cells, Fluo-8 calcium fluorescence, agonist mode; 0% DMSO, 100% 3 nM vasopressin; activation, % at 3 µM; 320,000 tested, 0.25% active;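 active means activation above the mean activation of all tested compounds plus 3 SD, per screening run, cut at about 20% in these data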;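 further: signal is peak over basal fluorescence ratio across a 100 second FLIPR read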
OX1R antag-2: human HCRTR1 antagonism. CHO/OX1R cells, Fluo-8 calcium fluorescence, orexin A. 330,000 tested, 0.43% active. inhibition, % at 5 µM. AID 434989;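 active means inhibition above its plate's threshold, mean inhibition of all tested compounds on the plate plus 3 SD, cut at about 37% in these data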
Large screens that a line does not name were inactive. This is a sample that favours compounds with a hit; in the whole collection about 2.7% have one here.

CC(=O)Nc1ccc(NC(=O)c2cc(-c3cc(C)cc(C)c3O)n[nH]2)cc1	none
O=C1[C@H]2CCCC[C@H]2C(=O)N1CCCCN1CCN(c2nsc3ccccc23)CC1	none
CCOC(=O)N1CCC(C(=O)NNC(=O)c2ccc(Cl)cc2Cl)CC1	none
Cc1oc(-c2cccs2)nc1CN1CCC(CO)(CCOc2ccccc2)CC1	none
Cc1c(C(=O)OCC(=O)N2CC(C)CC(C)C2)oc2ccccc12 (stereo unspecified)	OX1R antag-1 70
COc1ccccc1NS(=O)(=O)c1cccc(NC(=O)Nc2ccc(Cl)cc2)c1	CHO parental Ca 82, OX1R antag-1 52, OX1R antag-2 51
CCOc1ccccc1NC(=O)C1CCCCN1S(=O)(=O)c1ccccc1 (stereo unspecified)	OX1R antag-1 53
O=[N+]([O-])c1ccc(S(=O)(=O)N(CC(O)CN2CCCCC2)c2ccccc2)cc1 (stereo unspecified)	OX1R antag-1 47.5
CCn1c(CNc2ccc(C(=O)O)cc2)nc2ccccc21	none
COc1ccc(/C=C/c2n[nH]c(=O)c(C#N)c2C)cc1	OX1R antag-1 43.0
CCOC(=O)C1(Cc2ccccc2C(F)(F)F)CCN(C2CCN(C(C)=O)CC2)CC1	none
O=C(N/N=C/c1ccc([N+](=O)[O-])cc1)c1[nH]ncc1Br	OX1R antag-1 58
COc1ccc(C(CNC(=O)c2cc(C)on2)N(C)C)cc1 (stereo unspecified)	none
Cc1ccccc1-n1c(=O)c(C#N)cc2c(=O)n3ccccc3nc21	OX1R antag-1 48.5
O=C(O)C(Cc1c[nH]c2ccccc12)NS(=O)(=O)c1ccccc1 (stereo unspecified)	none
Cc1ccc(NC(=O)C2(NC(=O)c3ccccn3)CCCCC2)cc1Br	OX1R antag-1 68
COc1ccccc1NC(=O)Nc1nnc(C(C)C)s1	none
CC[C@@H](Nc1ncnc2c1oc1ccccc12)C(=O)O	CHO parental Ca 98.8
Cc1cc(/C=C2\C(=N)N3N=CSC3=NC2=O)c(C)n1Cc1ccccc1	none
COc1ccc(CCNC(=O)c2ccc([N+](=O)[O-])cc2Cl)cc1OC	OX1R antag-1 71
N#Cc1nc(-c2ccc(OCc3ccccc3)cc2)oc1NCc1cccnc1	CHO parental Ca 54, OX1R antag-2 45
COc1ccc(N2CCN(C(=O)CC(C)S(=O)(=O)c3ccc4c(c3)NC(=O)CO4)CC2)cc1 (stereo unspecified)	none
N#CCNc1ccc([N+](=O)[O-])cc1C#N	none
O=C(O)CSc1nnc2c(n1)[nH]c1ccccc12	none
CC[C@](C)(O)c1cc2ccccc2c(=O)o1	none
Cc1ccc(NC(=O)C2CCN(S(=O)(=O)c3ccc(N4CCCC4=O)cc3)CC2)cc1Cl	CHO parental Ca 64
COP(=O)(OC)C(Nc1ccc([N+](=O)[O-])cc1)c1ccccc1 (stereo unspecified)	none
CC(=O)Nc1ccc(S(=O)(=O)N2CCN=C2SCc2ccc([N+](=O)[O-])cc2)cc1	CHO parental Ca 33.1
Cc1ccc(S(=O)(=O)N2CCCC2C(=O)NC2CCCCC2)cc1 (stereo unspecified)	OX1R antag-1 57.4
COc1ccc(C2SCCN2S(=O)(=O)c2ccc(F)cc2)cc1OC (stereo unspecified)	OX1R antag-1 37
N/C(=N\OC(=O)c1cc([N+](=O)[O-])ccc1Cl)c1ccccn1	none
COc1ccc(S(=O)(=O)Cc2ccc(C(=O)N3CCN(c4cccc(C)c4C)CC3)o2)cc1	CHO parental Ca 48.5
Cc1ccc(S(=O)(=O)/N=C(/Nc2c(C)cccc2C)c2ccccc2)cc1	none
CCN(CC)c1ccc(-c2c(C#N)c(N)nc(OC)c2C#N)cc1	CHO parental Ca 36
CC(C)CCOc1ccc(C(=O)NNC(=O)CNC(=O)c2ccccc2F)cc1	none
Nc1ccccc1SCCS(=O)(=O)c1ccc(Cl)cc1	none
CCN(C(=O)CSc1nnc(-c2ccccc2)o1)c1c(N)n(Cc2ccccc2)c(=O)[nH]c1=O	OX1R antag-1 70
